Hits are enriched below; roughly 4.8% of the tested compounds scored in any of these assays.
PAFAH2 inh: PAFAH2 enzyme inhibitors, primary screen, biochemical, fluorescence polarization, human | recombinant PAFAH2, FP-rhodamine activity probe | Platelet-activating factor acetylhydrolase 2, cytoplasmic (Homo sapiens), Q99487 | inhibition, % at 3.39 µM | 340,000 tested, 0.99% active;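 active = inhibition above the mean over all tested compounds plus 3 SD, cut at about 30% in these data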;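 note: inhibitors block probe labeling of enzyme so polarization drops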
pPAFAH FP inh: pPAFAH enzyme inhibitors, primary screen, biochemical, fluorescence polarization, human; 330,000 tested, 1.5% active; recombinant pPAFAH, FP-rhodamine probe fluorescence polarization; AID 463082, 2010; inhibition, % at 3.39 µM; Platelet-activating factor acetylhydrolase (Homo sapiens), Q13093;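 active = inhibition above the mean inhibition across the screen plus 3 SD, cut at about 25% in these data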;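 note: inhibitors block binding of the rhodamine activity-based probe so polarization drops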
GRIN3A LBD mod: binders of NR3A ligand-binding domain, primary screen, biophysical, differential scanning fluorimetry, uHTS. AID 1259313, 2017. NR3A LBD differential scanning fluorimetry, Tm shift; 0% = protein alone, 100% = glycine-bound protein. Glutamate receptor ionotropic, NMDA 3A (GRIN3A) ligand-binding domain. Tm shift relative to glycine control, % at 25 µM. 340,000 tested, 2.5% active;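 active = melting temperature shift of at least 10% of the positive control shift, at one fixed dose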
PAFAH1B3 FP inh: PAFAH1B3 enzyme inhibitors, primary screen, biochemical, fluorescence polarization, human; 340,000 tested, 0.28% active; AID 492972, 2010; Platelet-activating factor acetylhydrolase IB subunit alpha1 (Homo sapiens), Q15102; recombinant PAFAH1B3, FP-rhodamine probe; inhibition, % at 3.39 µM;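 active = inhibition above the screen-wide average of all tested compounds plus 3 SD, cut at about 25% in these data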
Target sequence (Q15102 whole entry, looked up): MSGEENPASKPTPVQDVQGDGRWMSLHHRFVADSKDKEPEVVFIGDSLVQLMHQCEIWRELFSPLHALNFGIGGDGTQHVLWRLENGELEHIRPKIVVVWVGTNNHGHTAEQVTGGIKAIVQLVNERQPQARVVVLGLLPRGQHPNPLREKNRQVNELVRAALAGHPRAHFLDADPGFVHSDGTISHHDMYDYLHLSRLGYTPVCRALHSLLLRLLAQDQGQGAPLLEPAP
UCH37 DUB inh: inhibitors of human UCH37 deubiquitinase, primary screen, biochemical, Ub-AMC cleavage, fluorescence | Ubiquitin carboxyl-terminal hydrolase isozyme L5 (Homo sapiens), Q9Y5K5 | purified proteasome/UCH37 | inhibition, % (concentration not given with the values) | 330,000 tested, 0.33% active | AID 588478, 2011;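 active = mean inhibition over replicate wells above about 20%, limit read from the data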
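Test system – human UCH37 enzyme supplied as purified proteasome complex · Incubation – 30 min preincubation with enzyme, 25 min cleavage at room temperature · Detection – AMC fluorescence from Ub-AMC cleavage, excitation 355 nm, emission 460 nm · Benchmarks – no-proteasome wells (full inhibition) and compound-free wells (no inhibition)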
PAFAH1B2 inh: PAFAH1B2 enzyme inhibitors, primary screen, biochemical, fluorescence polarization, human; Platelet-activating factor acetylhydrolase IB subunit alpha2 (Homo sapiens), P68402; recombinant PAFAH1B2, FP-rhodamine activity probe; inhibition, % at 3.39 µM; 340,000 tested, 1.2% active; AID 492953, 2010;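 active = inhibition above the mean of all tested compounds plus 3 SD, cut at about 24% in these data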
Target sequence (P68402 whole entry, looked up): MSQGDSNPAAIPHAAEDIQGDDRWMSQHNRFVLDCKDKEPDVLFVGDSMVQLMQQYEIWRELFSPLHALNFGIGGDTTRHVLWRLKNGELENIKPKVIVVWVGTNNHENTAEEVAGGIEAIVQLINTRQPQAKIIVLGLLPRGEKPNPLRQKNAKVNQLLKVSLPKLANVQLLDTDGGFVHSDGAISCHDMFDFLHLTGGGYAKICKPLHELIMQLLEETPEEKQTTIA
Each line names hits and unclear results; the compound was inactive in the other large screens.

O=C(NN1C(=O)/C(=C\c2cccnc2)SC1=S)C(c1ccccc1)c1ccccc1	PAFAH1B2 inh 29.4
C/C=C/C=NNc1nc(-c2ccc([N+](=O)[O-])cc2)cs1	none (no result: PAFAH2 inh, pPAFAH FP inh, GRIN3A LBD mod, PAFAH1B3 FP inh, PAFAH1B2 inh)
CN(Cc1ccccc1)C(=O)COC(=O)c1ccc2ccccc2n1	pPAFAH FP inh 25
COc1ccc(-c2nnc(SCC(=O)N3CCCC3=O)n2N)cc1OC	GRIN3A LBD mod 18.8
Cc1ccc2[nH]c(C)c(/C=N/Nc3nc4ccccc4s3)c2c1	GRIN3A LBD mod 24 (no result: UCH37 DUB inh)
O=C(NC(=S)Nc1ccc(O)cc1)c1ccccc1Cl	GRIN3A LBD mod 16.2
CC(=NNS(=O)(=O)c1ccccc1)c1cc(Cl)cc(Cl)c1O	none (no result: PAFAH2 inh, pPAFAH FP inh, GRIN3A LBD mod, PAFAH1B3 FP inh, PAFAH1B2 inh)
COc1cc(Cl)c(CNC[C@H]2O[C@@H](n3cnc(C(N)=O)n3)[C@H](O)[C@@H]2O)c(Cl)c1O	none (no result: pPAFAH FP inh, UCH37 DUB inh)
CCCNC(=O)COc1ccc(S(=O)(=O)Nc2ccc(C)cc2)cc1	pPAFAH FP inh 30
O=C(CCC1CCCN(C(=O)Cc2cccc(F)c2)C1)N1CCN(c2ccccn2)CC1 (centres undefined)	none
COc1ccc(-c2cc(C)no2)cc1S(=O)(=O)Nc1cccc(C)c1	pPAFAH FP inh 30
C=CCN1C(=O)[C@H]2CCC=C[C@H]2[C@@H]1c1cccc(C)c1	UCH37 DUB inh 23.8
CC1(c2nnc(Cc3ccccc3)o2)CC(c2ccncc2)=NO1 (centres undefined)	UCH37 DUB inh 21
CC(=NNc1ncc(Cl)cc1Cl)c1ccc(S(=O)(=O)NCc2ccco2)cc1	none (no result: PAFAH2 inh, pPAFAH FP inh, GRIN3A LBD mod, PAFAH1B3 FP inh, PAFAH1B2 inh)
Cc1ccccc1CSCC(=O)c1c(N)n(C)c(=O)n(C)c1=O	GRIN3A LBD mod 11
Cc1ccc(OCC(=O)NN=Cc2cn[nH]c2-c2ccc(Cl)c(Cl)c2)cc1	none (no result: PAFAH2 inh, pPAFAH FP inh, GRIN3A LBD mod, PAFAH1B3 FP inh, PAFAH1B2 inh)
CCc1cc(C(=O)NN=Cc2ccc(O)cc2)c2ccccc2n1	none (no result: PAFAH2 inh, pPAFAH FP inh, GRIN3A LBD mod, PAFAH1B3 FP inh, PAFAH1B2 inh)
O=C(NCC(=O)N1CCN(c2ccccc2O)CC1)c1ccco1	none
N#C/C(=C(/O)c1ccccc1F)c1nc2cc(C(F)(F)F)ccc2s1	PAFAH1B2 inh 82.2
Cc1ccc(S(=O)(=O)NN=Cc2cc3c(cc2Br)OCO3)cc1	none (no result: PAFAH2 inh, pPAFAH FP inh, GRIN3A LBD mod, PAFAH1B3 FP inh, PAFAH1B2 inh)
CC1C(=NO)C(CN(C)C)C2CC1C2(C)C (centres undefined)	none (no result: PAFAH2 inh, pPAFAH FP inh, GRIN3A LBD mod, PAFAH1B3 FP inh, PAFAH1B2 inh)
Cc1ccc(NS(=O)(=O)c2ccc(C(=O)NCc3cccnc3)cc2)cc1	pPAFAH FP inh 27
Cc1ccc(N2C(=O)c3ccccc3C2=O)cc1Cl	GRIN3A LBD mod 11.7
O=C(O)c1ccc(N=NC(=NNc2ccc(C(=O)O)cc2)c2ccccc2)cc1	none (no result: PAFAH2 inh, pPAFAH FP inh, GRIN3A LBD mod, PAFAH1B3 FP inh, PAFAH1B2 inh)
N#CC(C(=S)Nc1ccccc1)c1nc2ccccc2[nH]1 (centres undefined)	GRIN3A LBD mod 31.0
NC(=O)Cn1cc(C=NNS(=O)(=O)c2ccccc2)c2ccccc21	none (no result: PAFAH2 inh, pPAFAH FP inh, GRIN3A LBD mod, PAFAH1B3 FP inh, PAFAH1B2 inh)
O=C(NNC(=S)NC(=O)c1cccs1)c1ccc(NC(=O)c2ccccc2)cc1	GRIN3A LBD mod 23.1
O=C(NN=Cc1ccc2c(c1)OCO2)/C(=C/c1ccc2c(c1)OCO2)NC(=O)c1ccccc1	none (no result: PAFAH2 inh, pPAFAH FP inh, GRIN3A LBD mod, PAFAH1B3 FP inh, PAFAH1B2 inh)
CN=c1scc(C)n1N=Cc1ccc(O)c(O)c1O	none (no result: PAFAH2 inh, pPAFAH FP inh, GRIN3A LBD mod, PAFAH1B3 FP inh, PAFAH1B2 inh)
CCOC(=O)c1c(C)[nH]c(C(C)=NO)c1C	none (no result: PAFAH2 inh, pPAFAH FP inh, GRIN3A LBD mod, PAFAH1B3 FP inh, PAFAH1B2 inh)
Cc1noc(C)c1COC(=O)CCc1nc2ccccc2c(=O)[nH]1	GRIN3A LBD mod 21.5
COCCNc1ncnc2c1[nH]c1ccccc12	pPAFAH FP inh 28.1
COc1ccccc1C(=O)NC(=S)Nc1ccc(NC(=O)c2cccs2)cc1	GRIN3A LBD mod 30.1
COc1ccccc1NS(=O)(=O)c1cc(NC(C)=O)ccc1N1CCCCC1	none
O=C(CNC(=O)c1ccc(Br)cc1)NN=Cc1ccc[nH]1	none (no result: PAFAH2 inh, pPAFAH FP inh, GRIN3A LBD mod, PAFAH1B3 FP inh, PAFAH1B2 inh)
Cc1ccc(NC(=O)CC2S/C(=N/N=C3CCCc4ccccc43)NC2=O)cc1 (centres undefined)	none (no result: PAFAH2 inh, pPAFAH FP inh, GRIN3A LBD mod, PAFAH1B3 FP inh, PAFAH1B2 inh)
CCn1nnc(-c2ccccc2NS(=O)(=O)c2ccc(C(=O)OC)cc2)n1	GRIN3A LBD mod 12
CSCCOC(=O)COc1ccc(C=NNC(=O)c2c(Cl)cnn2C)cc1	none (no result: PAFAH2 inh, pPAFAH FP inh, GRIN3A LBD mod, PAFAH1B3 FP inh, PAFAH1B2 inh)
O=C(O)CCc1ccc(NCc2cccc(Oc3ccccc3)c2)cc1	PAFAH1B2 inh 24
COc1ccc(C2=NOC(C)(c3nnc(Cc4ccccc4)o3)C2)cc1 (centres undefined)	UCH37 DUB inh 29
CCn1c(=S)sc2c(=O)n(CC(=O)Nc3ccccc3)c(C)nc21	none
Cc1nc(NN=Cc2ccc(O)cc2O)cc(N2CCOCC2)n1	none (no result: PAFAH2 inh, pPAFAH FP inh, GRIN3A LBD mod, PAFAH1B3 FP inh, PAFAH1B2 inh)
Cc1cc(NC(=O)c2ccc(Cl)cc2)no1	none
Cc1cc(NC(=O)c2cc3ccccc3o2)ccc1NC(=O)c1ccccc1	GRIN3A LBD mod 16.2
CC(=O)NN1C(=O)/C(=C/c2ccc(C(C)C)cc2)SC1=S	PAFAH1B2 inh 41.8
O=C(Nc1cccc(Br)c1)c1cc2ccccc2o1	GRIN3A LBD mod 32.0
COc1cc(/C=N/NC(=O)c2ccc(COc3cc(C)ccc3C(C)C)cc2)cc(OC)c1O	GRIN3A LBD mod 20.7 (no result: UCH37 DUB inh)
COc1ccccc1NCc1nnc(SCC(=O)NN=Cc2ccco2)n1-c1ccc(Cl)cc1Cl	none (no result: PAFAH2 inh, pPAFAH FP inh, GRIN3A LBD mod, PAFAH1B3 FP inh, PAFAH1B2 inh)
Cc1cc(N)n(-c2ccccn2)n1	GRIN3A LBD mod 12.5
CNC(=O)CSc1nc2cc(S(=O)(=O)Nc3ccc(OC)cc3)ccc2o1	pPAFAH FP inh 27
O=C(NN=CC1CCCCC1)c1ccccc1-n1cccc1	none (no result: PAFAH2 inh, pPAFAH FP inh, GRIN3A LBD mod, PAFAH1B3 FP inh, PAFAH1B2 inh)
O=C(Nc1nnc(Cc2ccccc2F)s1)c1ccccc1Cl	none (no result: UCH37 DUB inh)

From PubChem
